Key:
[1] = tested on: Escherichia coli; experiment: Antimicrobial activity against dnaJ deficient Escherichia coli K-12 BW-25113 assessed as decrease in persistence at 100 ug/ml after 3 hrs by time kill analysis; type: functional, K-12 BW25113
How it was run: (§1)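 Keio single-gene deletion strains of E. coli K-12 BW25113 and the parent strain. Cultures: 1 ml LB overnight at 37°C with aeration, then diluted 1:100 into MOPS minimal medium (0.1% succinate, 0.05% Casamino Acids) and grown 5 h to exponential phase (~2 × 10^8 CFU/ml). Challenged 3 h with ciprofloxacin 1 μg/ml, streptomycin 10 μg/ml or ampicillin 100 μg/ml. Samples taken before and after, diluted, spot-plated on LB agar for CFU. Triplicate, standard deviations.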

[2] = tested on: Escherichia coli; experiment: Antimicrobial activity against ygfA deficient Escherichia coli K-12 BW-25113 assessed as decrease in persistence at 100 ug/ml after 3 hrs by time kill analysis; type: functional, K-12 BW25113; how it was run: as §1
[3] = tested on: Escherichia coli; experiment: Antimicrobial activity against dnaK deficient Escherichia coli K-12 BW-25113 assessed as decrease in persistence at 100 ug/ml after 3 hrs by time kill analysis; type: functional, K-12 BW25113; how it was run: as §1
[4] = tested on: Escherichia coli; experiment: Antimicrobial activity against dksA deficient Escherichia coli K-12 BW-25113 assessed as decrease in persistence at 100 ug/ml after 3 hrs by time kill analysis; type: functional, K-12 BW25113; how it was run: as §1
[5] = tested on: Escherichia coli; experiment: Antimicrobial activity against dksA deficient Escherichia coli K-12 BW-25113 assessed as decrease in persistence at 10 ug/ml after 3 hrs by time kill analysis relative to wild type; type: functional, K-12 BW25113; how it was run: as §1
[6] = tested on: Escherichia coli; experiment: Antimicrobial activity against ygfA deficient Escherichia coli K-12 BW-25113 assessed as decrease in persistence at 10 ug/ml after 3 hrs by time kill analysis relative to wild type; type: functional, K-12 BW25113; how it was run: as §1
[7] = tested on: Escherichia coli; experiment: Antimicrobial activity against dnaJ deficient Escherichia coli K-12 BW-25113 assessed as decrease in persistence at 10 ug/ml after 3 hrs by time kill analysis; type: functional, K-12 BW25113; how it was run: as §1
[8] = tested on: Escherichia coli; experiment: Antimicrobial activity against yigB deficient Escherichia coli K-12 BW-25113 assessed as decrease in persistence at 10 ug/ml after 3 hrs by time kill analysis relative to wild type; type: functional, K-12 BW25113; how it was run: as §1
[9] = tested on: Escherichia coli; experiment: Antimicrobial activity against dnaK deficient Escherichia coli K-12 BW-25113 assessed as decrease in persistence at 10 ug/ml after 3 hrs by time kill analysis; type: functional, K-12 BW25113; how it was run: as §1
[10] = tested on: Escherichia coli; experiment: Antimicrobial activity against surA deficient Escherichia coli K-12 BW-25113 assessed as survival rate at 10 ug/ml after 6 hrs by time kill analysis
[11] = tested on: Escherichia coli; experiment: Antimicrobial activity against apaH deficient Escherichia coli K-12 BW-25113 assessed as survival rate at 10 ug/ml after 6 hrs by time kill analysis
[12] = tested on: Escherichia coli; experiment: Antimicrobial activity against Escherichia coli K-12 BW-25113 assessed as survival rate at 10 ug/ml after 6 hrs by time kill analysis

Q: For `CC1(C)S[C@@H]2[C@H](NC(=O)[C@H](N)c3ccccc3)C(=O)N2[C@H]1C(=O)O` [AMPICILLIN], which “fold change (FC)” value [1] is on record?
A: 46

Q: What about the “fold change (FC)” value [2] of the same molecule?
A: 82

Q: What about the “fold change (FC)” value [3] of the same molecule?
A: 13

Q: And the “fold change (FC)” value [4]?
A: 40

Q: What does the source list for `CN[C@@H]1[C@H](O[C@H]2[C@H](O[C@H]3[C@H](O)[C@@H](O)[C@H](N=C(N)N)[C@@H](O)[C@@H]3N=C(N)N)O[C@@H](C)[C@]2(O)C=O)O[C@@H](CO)[C@H](O)[C@H]1O` [STREPTOMYCIN]?
A: fold change (FC) [5]: 6; fold change (FC) [6]: 3; fold change (FC) [7]: 87; fold change (FC) [8]: 10; fold change (FC) [9]: 66

Q: For `CC1COc2c(N3CCN(C)CC3)c(F)cc3c(=O)c(C(=O)O)cn1c23` (configuration not stated) [OFLOXACIN], which Activity [10] is on record?
A: 3.3%

Q: And the Activity [11]?
A: 1.7%

Q: What about the Activity [12] of the same molecule?
A: 1.3%

Reference: ChEMBL document CHEMBL1275480, “Role of global regulators and nucleotide metabolism in antibiotic tolerance in Escherichia coli” (2008)
